How the values were obtained:
[1] = system: Human immunodeficiency virus 1; test: Inhibition of Efavirenz resistant HIV-1 (K103N-Y181C) induced cytopathicity in MT-4 cells.; format: functional, organism-based; settings: Human immunodeficiency virus 1, MT4
How it was run: (§1)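 MT-4 cells (1×10^4/well) with test compound dilutions (from 200 mM DMSO stock) infected with mutant HIV-1 at a CCID50 dose causing complete cytopathicity by day 4, 37 °C; viability by MTT. Y181C from clinical isolate passaged under nevirapine; K103N–Y181C from IIIB passaged under BI-RG 587. EC50 = 50% protection; mean of three experiments.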

[2] = Selectivity index (Ratio of CC50/EC50).; format: functional
How it was run: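 Ratio of CC50 (MTT viability of mock-infected MT-4 cells) to EC50 (MTT protection of MT-4 cells from cytopathicity of HIV-1 IIIB, inoculum giving complete cytopathicity at day 4, 37 °C); both run in parallel on the same compound dilution series.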

[3] = In vitro concentration required to reduce the amount of p24 by 90% in WTIIIB infected C8166 cells; format: functional; settings: Homo sapiens
How it was run: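 C8166 cells (1×10^4 per well) in RPMI 1640 with 10% FCS, exposed to serial compound dilutions (DMSO stock 200 mM, diluted in medium), then infected with HIV-1 IIIB from H9/IIIB supernatants, inoculum sized for complete cytopathicity at day 4; incubation at 37 °C; p24 measured by immunoenzymatic kit; EC90 = concentration cutting p24 by 90%; means of three experiments.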

[4] = system: Human immunodeficiency virus 1; test: In vitro reduction of p24 by 90% in Efavirenz resistant HIV-1 (K103R, V179D, P225H) infected C8166 cells.; format: functional; settings: Human immunodeficiency virus 1, C8166
How it was run: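 C8166 cells (1×10^4/well) with compound dilutions infected with K103R–V179D–P225H HIV-1 (IIIB passaged in C8166 under efavirenz up to 2 μM), 37 °C; p24 antigen measured by immunoenzymatic kit alongside WT IIIB. EC90 = concentration cutting p24 by 90%; mean of three experiments.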

[5] = system: Human immunodeficiency virus 1; test: Inhibition of Efavirenz resistant HIV-1 (Y181C) induced cytopathicity in MT-4 cells.; format: functional, organism-based; settings: Human immunodeficiency virus 1, MT4; how it was run: as §1
[6] = system: MT4; test: In vitro cytotoxicity against mock infected MT-4 cells.; format: functional; settings: Homo sapiens
How it was run: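 Mock-infected MT-4 cells (1×10^4 per well) in RPMI 1640 with 10% FCS, 37 °C, 5% CO2, exposed to serial compound dilutions (DMSO stock 200 mM, diluted in medium), run in parallel with antiviral wells; viability read by MTT; CC50 = concentration reducing viability by 50%; means of three separate experiments, triplicate samples.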

[7] = system: Human immunodeficiency virus 1; test: Inhibition of HIV-1 (IIIB) induced cytopathicity in MT-4 cells.; format: functional, organism-based; settings: Human immunodeficiency virus 1, MT4
How it was run: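 HIV-1 IIIB (from persistently infected H9/IIIB supernatant) added to MT-4 cells (1×10^4/well) with graded compound concentrations, dose set to give full cytopathicity by day 4, 37 °C. Cell viability read by MTT; EC50 = concentration giving 50% protection. Mean of three experiments.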

## Cc1cc(C)cc(S(=O)(=O)c2c(C(=O)NCC(N)=O)[nH]c3ccc(Cl)cc23)c1
[1]
  EC50: 800 nM
[2]
  Ratio: 5000
[3]
  EC90: 10 nM
[4]
  EC90: 100 nM
[5]
  EC50: 30 nM
[6]
  CC50: 30000 nM
[7]
  EC50: 6 nM

## Cc1cc(C)cc(S(=O)(=O)c2c(C(=O)NC(C)C(N)=O)[nH]c3ccc(Cl)cc23)c1 (stereo not drawn)
[1]
  EC50: 700 nM
[2]
  Ratio: 1330
[3]
  EC90: 4 nM
[4]
  EC90: 40 nM
[5]
  EC50: 10 nM
[6]
  CC50: 4000 nM
[7]
  EC50: 3 nM

## NC(=O)c1[nH]c2ccc(Cl)cc2c1S(=O)(=O)c1ccccc1 [L-737126]
[1]
  EC50: 8000 nM
[2]
  Ratio: 45000
[3]
  EC90: 7 nM
[4]
  EC90: 900 nM
[5]
  EC50: 20 nM
[6]
  CC50: 45000 nM

## Cc1cc(C)cc(S(=O)(=O)c2c(C(=O)NC(C)C(=O)NN)[nH]c3ccc(Cl)cc23)c1 (stereo not drawn)
[1]
  EC50: 4700 nM
[2]
  Ratio: 666
[3]
  EC90: 70 nM
[4]
  EC90: 700 nM
[5]
  EC50: 140 nM
[6]
  CC50: 20000 nM
[7]
  EC50: 30 nM

## CC(NC(=O)c1[nH]c2ccc(Cl)cc2c1S(=O)(=O)c1ccccc1)C(N)=O (stereo not drawn)
[1]
  EC50: 16000 nM
[2]
  Ratio: 6400
[4]
  EC90: 3000 nM
[5]
  EC50: 360 nM
[6]
  CC50: 64000 nM
[7]
  EC50: 10 nM

## NC(=O)CNC(=O)c1[nH]c2ccc(Cl)cc2c1S(=O)(=O)c1ccccc1
[1]
  EC50: > 20000 nM
[2]
  Ratio: 5000
[4]
  EC90: 2700 nM
[5]
  EC50: 180 nM
[6]
  CC50: 65000 nM
[7]
  EC50: 13 nM

## NNC(=O)c1[nH]c2ccc(Cl)cc2c1S(=O)(=O)c1ccccc1
[1]
  EC50: ≥ 100000 nM
[2]
  Ratio: > 10000
[3]
  EC90: 20 nM
[4]
  EC90: 3000 nM
[5]
  EC50: 400 nM
[6]
  CC50: > 100000 nM

## O=C1Nc2ccc(Cl)cc2[C@@](C#CC2CC2)(C(F)(F)F)O1 [EFAVIRENZ]
[3]
  EC90: 8 nM
[4]
  EC90: 1800 nM
[6]
  CC50: 35000 nM

## Cc1cc(C)cc(S(=O)(=O)c2c(C(=O)NCC(=O)NN)[nH]c3ccc(Cl)cc23)c1
[1]
  EC50: 2000 nM
[2]
  Ratio: > 10000
[3]
  EC90: 30 nM
[4]
  EC90: 1000 nM
[5]
  EC50: 50 nM
[6]
  CC50: > 100000 nM
[7]
  EC50: 10 nM

## Cc1cc(C)cc(S(=O)(=O)c2c(C(N)=O)[nH]c3ccc(Cl)cc23)c1
[1]
  EC50: 600 nM
[2]
  Ratio: 3750
[3]
  EC90: 6 nM
[4]
  EC90: 80 nM
[5]
  EC50: 30 nM
[6]
  CC50: 15000 nM

## Cc1ccnc2c1NC(=O)c1cccnc1N2C1CC1 [NEVIRAPINE]
[1]
  EC50: > 30000 nM
[2]
  Ratio: > 270
[3]
  EC90: 120 nM
[4]
  EC90: > 30000 nM
[5]
  EC50: > 30000 nM
[6]
  CC50: > 100000 nM
[7]
  EC50: 400 nM
